Experimental data taken from ChEMBL document CHEMBL1649231, “In vitro activities of panduratin A against clinical Staphylococcus strains” (2009).

Experiments:
Format in all cases: functional
[1] = system: Staphylococcus hominis; assay: Antimicrobial activity against methicillin-susceptible coagulase-negative Staphylococcus hominis assessed as resistant isolates after 24 hrs by broth microdilution method
[2] = system: Staphylococcus epidermidis; assay: Antimicrobial activity against methicillin-resistant coagulase-negative Staphylococcus epidermidis assessed as intermediate resistant isolates after 24 hrs by broth microdilution method
[3] = system: Staphylococcus haemolyticus; assay: Antimicrobial activity against methicillin-susceptible coagulase-negative Staphylococcus haemolyticus after 24 hrs by broth microdilution method
In short: (§1)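 Clinical isolates came from blood, body fluids, genital secretions, pus or sputum, identified conventionally or by Vitek. MICs were run by CLSI M7-A6 broth microdilution in Mueller-Hinton broth with 5 × 10^5 CFU/ml inoculum. Agents were twofold serially diluted, starting from 10% DMSO. Drug-free and uninoculated controls were included. Plates were incubated aerobically at 37°C for 24 h; MIC is the lowest concentration giving no visible growth.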

[4] = system: Staphylococcus haemolyticus; assay: Antimicrobial activity against methicillin-susceptible coagulase-negative Staphylococcus haemolyticus assessed as resistant isolates after 24 hrs by broth microdilution method
[5] = system: Mammaliicoccus sciuri; assay: Antimicrobial activity against methicillin-susceptible coagulase-negative Staphylococcus sciuri after 24 hrs by broth microdilution method; in short: as §1
[6] = system: Staphylococcus simulans; assay: Antimicrobial activity against methicillin-resistant coagulase-negative Staphylococcus simulans after 24 hrs by broth microdilution method; in short: as §1
[7] = system: Mammaliicoccus sciuri; assay: Antimicrobial activity against methicillin-susceptible coagulase-negative Staphylococcus sciuri assessed as susceptible isolates after 24 hrs by broth microdilution method
In short: (§2)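 Clinical isolates from blood, body fluids, pus, sputum or genital secretions, identified conventionally or by Vitek, were tested alongside ATCC 29213 and ATCC 12228 controls. CLSI M7-A6 broth microdilution in Mueller-Hinton broth used twofold dilutions from a 10% DMSO solution and 5 × 10^5 CFU/ml inoculum. Drug-free and uninoculated wells served as controls; incubation was aerobic at 37°C for 24 h. MIC was the lowest concentration with no visible growth.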

[8] = system: Mammaliicoccus sciuri; assay: Bactericidal activity against methicillin-susceptible coagulase-negative Staphylococcus sciuri after 24 hrs by plate counting method
In short: (§3)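 Clinical staphylococcal isolates from patient body fluids, blood, genital secretions, pus or sputum; species by conventional methods or Vitek. Twofold dilutions in Mueller-Hinton broth, inoculum 5 × 10^5 CFU/ml, 37°C aerobic 24 h (CLSI M7-A6 microdilution). About 100 μl from each well without visible growth spread on MHA; 37°C 24 h. MBC = lowest concentration giving no growth on agar.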

[9] = system: Staphylococcus haemolyticus; assay: Bactericidal activity against methicillin-resistant coagulase-negative Staphylococcus haemolyticus after 24 hrs by plate counting method
[10] = system: Staphylococcus simulans; assay: Antimicrobial activity against methicillin-resistant coagulase-negative Staphylococcus simulans assessed as susceptible isolates after 24 hrs by broth microdilution method
[11] = system: Staphylococcus epidermidis; assay: Antimicrobial activity against methicillin-susceptible coagulase-negative Staphylococcus epidermidis assessed as resistant isolates after 24 hrs by broth microdilution method
[12] = system: Staphylococcus simulans; assay: Antimicrobial activity against methicillin-susceptible coagulase-negative Staphylococcus simulans after 24 hrs by broth microdilution method; in short: as §1
[13] = system: Staphylococcus epidermidis; assay: Antimicrobial activity against methicillin-susceptible coagulase-negative Staphylococcus epidermidis assessed as susceptible isolates after 24 hrs by broth microdilution method
[14] = system: Staphylococcus haemolyticus; assay: Antimicrobial activity against methicillin-resistant coagulase-negative Staphylococcus haemolyticus assessed as susceptible isolates after 24 hrs by broth microdilution method
[15] = system: Staphylococcus simulans; assay: Antimicrobial activity against methicillin-susceptible coagulase-negative Staphylococcus simulans assessed as susceptible isolates after 24 hrs by broth microdilution method; in short: as §2
[16] = system: Staphylococcus aureus; assay: Bactericidal activity against methicillin-resistant Staphylococcus aureus after 24 hrs by plate counting method; details: Staphylococcus aureus, 24 h
[17] = system: Staphylococcus aureus; assay: Antimicrobial activity against methicillin-susceptible Staphylococcus aureus after 24 hrs by broth microdilution method; in short: as §1
[18] = system: Mammaliicoccus sciuri; assay: Antimicrobial activity against methicillin-resistant coagulase-negative Staphylococcus sciuri after 24 hrs by broth microdilution method; in short: as §1
[19] = system: Staphylococcus simulans; assay: Bactericidal activity against methicillin-resistant coagulase-negative Staphylococcus simulans after 24 hrs by plate counting method; in short: as §3
[20] = system: Staphylococcus haemolyticus; assay: Bactericidal activity against methicillin-susceptible coagulase-negative Staphylococcus haemolyticus after 24 hrs by plate counting method; in short: as §3
[21] = system: Staphylococcus hominis; assay: Antimicrobial activity against methicillin-susceptible coagulase-negative Staphylococcus hominis assessed as intermediate resistant isolates after 24 hrs by broth microdilution method; details: pooled result: one value given for 5 cell lines, strains, targets or settings
[22] = system: Staphylococcus simulans; assay: Antimicrobial activity against methicillin-resistant coagulase-negative Staphylococcus simulans assessed as intermediate resistant isolates after 24 hrs by broth microdilution method
[23] = system: Staphylococcus hominis; assay: Antimicrobial activity against methicillin-resistant coagulase-negative Staphylococcus hominis assessed as susceptible isolates after 24 hrs by broth microdilution method
[24] = system: Mammaliicoccus sciuri; assay: Antimicrobial activity against methicillin-susceptible coagulase-negative Staphylococcus sciuri assessed as resistant isolates after 24 hrs by broth microdilution method
[25] = system: Staphylococcus epidermidis; assay: Bactericidal activity against methicillin-susceptible coagulase-negative Staphylococcus epidermidis after 24 hrs by plate counting method; in short: as §3
[26] = system: Mammaliicoccus sciuri; assay: Bactericidal activity against methicillin-resistant coagulase-negative Staphylococcus sciuri after 24 hrs by plate counting method; in short: as §3
[27] = system: Staphylococcus epidermidis; assay: Antimicrobial activity against methicillin-resistant coagulase-negative Staphylococcus epidermidis after 24 hrs by broth microdilution method; in short: as §1
[28] = system: Staphylococcus haemolyticus; assay: Antimicrobial activity against methicillin-susceptible coagulase-negative Staphylococcus haemolyticus assessed as susceptible isolates after 24 hrs by broth microdilution method
[29] = system: Staphylococcus simulans; assay: Antimicrobial activity against methicillin-susceptible coagulase-negative Staphylococcus simulans assessed as resistant isolates after 24 hrs by broth microdilution method
[30] = system: Staphylococcus hominis; assay: Antimicrobial activity against methicillin-resistant coagulase-negative Staphylococcus hominis assessed as resistant isolates after 24 hrs by broth microdilution method
[31] = system: Staphylococcus hominis; assay: Bactericidal activity against methicillin-susceptible coagulase-negative Staphylococcus hominis after 24 hrs by plate counting method; in short: as §3
[32] = system: Staphylococcus aureus; assay: Antimicrobial activity against methicillin-resistant Staphylococcus aureus assessed as resistant isolates after 24 hrs by broth microdilution method
[33] = system: Mammaliicoccus sciuri; assay: Antimicrobial activity against methicillin-resistant coagulase-negative Staphylococcus sciuri assessed as intermediate resistant isolates after 24 hrs by broth microdilution method
[34] = system: Staphylococcus epidermidis; assay: Bactericidal activity against methicillin-resistant coagulase-negative Staphylococcus epidermidis after 24 hrs by plate counting method
[35] = system: Staphylococcus simulans; assay: Antimicrobial activity against methicillin-resistant coagulase-negative Staphylococcus simulans assessed as resistant isolates after 24 hrs by broth microdilution method
[36] = system: Staphylococcus aureus; assay: Antimicrobial activity against methicillin-susceptible Staphylococcus aureus assessed as resistant isolates after 24 hrs by broth microdilution method
[37] = Staphylococcus haemolyticus, 24 h
[38] = Staphylococcus epidermidis, 24 h

CC[C@H]1OC(=O)[C@H](C)[C@@H](O[C@H]2C[C@@](C)(OC)[C@@H](O)[C@H](C)O2)[C@H](C)[C@@H](O[C@@H]2O[C@H](C)C[C@H](N(C)C)[C@H]2O)[C@](C)(O)C[C@@H](C)C(=O)[C@H](C)[C@@H](O)[C@]1(C)O [ERYTHROMYCIN]
2 µg/mL: MBC50 [8] | MBC50 [20] | MBC50 [25] | MBC50 [31]
50%: Activity [7] | Activity [13] | Activity [15] | Activity [28]
0.5 µg/mL: MIC [3] | MIC50 [3] | MIC [5] | MIC50 [5] | MIC [12] | MIC50 [12] | MIC [17] | MIC50 [17]
32 µg/mL: MIC90 [6] | MBC50 [9] | MBC [16] | MIC90 [17] | MIC90 [18] | MBC50 [19] | MBC50 [26] | MIC90 [27] | MBC50 [34]
100%: Activity [32]
16 µg/mL: MIC90 [3] | MIC90 [5] | MIC50 [6] | MIC90 [12] | MIC50 [18] | MIC50 [27]
74%: Activity [30] | Activity [35]
1 µg/mL: MBC ([8]; Mammaliicoccus sciuri, 24 h) | MBC [9, 37] | MBC ([19]; Staphylococcus simulans, 24 h) | MBC [20, 37] | MBC [25, 38] | MBC ([26]; Mammaliicoccus sciuri, 24 h) | MBC ([31]; Staphylococcus hominis, 24 h) | MBC [34, 38]
23%: Activity [21]
15%: Activity [2] | Activity [10] | Activity [22] | Activity [33]
40%: Activity [36]
27%: Activity [1] | Activity [4] | Activity [11] | Activity [24] | Activity [29]
11%: Activity [14] | Activity [23]
